These results are taken from ChEMBL document CHEMBL1671631, “Staphylococcus aureus PBP4 is essential for beta-lactam resistance in community-acquired methicillin-resistant strains” (2008).

A short description of test [1]: Antimicrobial activity against hospital-acquired pbp4-deficient Staphylococcus aureus Mu50 serotype USA100 by microdilution method. It is filed as functional, Staphylococcus aureus subsp. aureus Mu50. The method, boiled down: (§1)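 Broth microdilution MIC per CLSI guidelines, inoculum 5 x 10^5 CFU/ml, confirmed by plating serial dilutions. Run in triplicate; three independent clones per mutant. Reported as the median of at least three independent experiments. MBC: clear wells plated onto drug-free tryptic soy agar, 37°C, 24 and 48 h. pEPSA5-carrying strains tested with and without xylose, no chloramphenicol.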

Test [2] has as its system Staphylococcus aureus. In words: Antimicrobial activity against wild type community-acquired methicillin-resistant Staphylococcus aureus USA300 by microdilution method. The test is classed as functional. The method, boiled down: as §1
The subject of test [3] is Staphylococcus aureus. Put plainly: Antimicrobial activity against community-acquired pbp4-deficient Staphylococcus aureus USA300 by microdilution method. The test is classed as functional. The method, boiled down: as §1
Test [4] relates to Staphylococcus aureus. Put plainly: Antimicrobial activity against wild type community-acquired methicillin-resistant Staphylococcus aureus USA300 after 48 hrs by microdilution method. Particulars: USA300, 48 h. It is filed as functional.
Test [5] relates to Staphylococcus aureus. Put plainly: Antimicrobial activity against wild type community-acquired methicillin-resistant Staphylococcus aureus MW2 (USA400) after 48 hrs by microdilution method. The test is classed as functional.
Test [6] can be described thus: Antimicrobial activity against hospital-acquired pbp4-deficient Staphylococcus aureus N315 serotype USA100 by microdilution method. The test is classed as functional, Staphylococcus aureus subsp. aureus N315. The method, boiled down:
(§2)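 Broth microdilution MIC per CLSI guidelines, inoculum 5 x 10^5 CFU/ml, confirmed by plating serial dilutions. Run in triplicate; three independent clones per mutant. Reported as the median of at least three independent experiments.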

Test [7] concerns Staphylococcus aureus. In words: Antimicrobial activity against community-acquired pbp4::pbp4-deficient Staphylococcus aureus USA300 by microdilution method. It is filed as functional. The method, boiled down: as §1
For test [8], the system named is Staphylococcus aureus. Put plainly: Antimicrobial activity against hospital-acquired pbp4-deficient Staphylococcus aureus COL serotype USA500 by microdilution method. It is filed as functional. The method, boiled down:
as §1

Test [9] concerns Staphylococcus aureus. In words: Antimicrobial activity against community-acquired pbp3-deficient Staphylococcus aureus MW2 ex serotype USA400 by microdilution method. It is filed as functional. The essentials:
as §2

Test [10] relates to Staphylococcus aureus. Put plainly: Antimicrobial activity against wild type community-acquired methicillin-resistant Staphylococcus aureus MW2 serotype USA400 by microdilution method. It is filed as functional. The essentials: as §1
Test [11] has as its system Staphylococcus aureus. In words: Antimicrobial activity against community-acquired pbp4-deficient Staphylococcus aureus MW2 ex serotype USA400 by microdilution method. It is filed as functional. The method, boiled down:
as §1

Test [12] concerns Staphylococcus aureus. Put plainly: Antimicrobial activity against hospital-acquired pbp3/4-deficient Staphylococcus aureus COL serotype USA500 by microdilution method. The test is classed as functional. The method, boiled down: as §1
A short description of test [13]: Antimicrobial activity against wild type hospital-acquired methicillin-resistant Staphylococcus aureus N315 serotype USA100 by microdilution method. The test is classed as functional, Staphylococcus aureus subsp. aureus N315. The method, boiled down:
as §1

Test [14] deals with Staphylococcus aureus. In words: Antimicrobial activity against wild type hospital-acquired methicillin-resistant vancomycin-intermediate Staphylococcus aureus Mu50 after 48 hrs by microdilution method. The test is classed as functional. The conditions noted are these: Mu50, 48 h.
Test [15] deals with Staphylococcus aureus. Put plainly: Antimicrobial activity against community-acquired pbp3-deficient Staphylococcus aureus MW2 serotype USA400 by microdilution method. The test is classed as functional. The essentials:
as §1

Test [16] deals with Staphylococcus aureus. In words: Antimicrobial activity against wild type hospital-acquired methicillin-resistant Staphylococcus aureus 252 after 48 hrs by microdilution method. The test is classed as functional. Particulars: Staphylococcus aureus, 252, 48 h.
The nature of test [17]: Antimicrobial activity against wild type hospital-acquired methicillin-resistant vancomycin-intermediate Staphylococcus aureus Mu50 serotype USA100 by microdilution method. It is filed as functional, Staphylococcus aureus subsp. aureus Mu50. The essentials: as §1
The test system of test [18] is Staphylococcus aureus. Put plainly: Antimicrobial activity against community-acquired pbp4::pbp4-deficient Staphylococcus aureus MW2 serotype USA400 by microdilution method. It is filed as functional. The essentials: as §1
Test [19] relates to Staphylococcus aureus. In words: Antimicrobial activity against wild type hospital-acquired methicillin-resistant Staphylococcus aureus COL after 48 hrs by microdilution method. It is filed as functional.
Test [20] concerns Staphylococcus aureus. In words: Antimicrobial activity against community-acquired pbp4-deficient Staphylococcus aureus MW2 serotype USA400 by microdilution method. The test is classed as functional. The essentials:
as §1

In test [21] the test system is Staphylococcus aureus. Put plainly: Antimicrobial activity against wild type hospital-acquired methicillin-resistant Staphylococcus aureus COL serotype USA500 by microdilution method. It is filed as functional. The essentials:
as §1

Test [22] concerns Staphylococcus aureus. Put plainly: Antimicrobial activity against community-acquired pbp3/4-deficient Staphylococcus aureus MW2 ex serotype USA400 by microdilution method. The test is classed as functional. The method, boiled down: as §1
The test system of test [23] is Staphylococcus aureus. In words: Antimicrobial activity against hospital-acquired pbp3-deficient Staphylococcus aureus COL serotype USA500 by microdilution method. It is filed as functional. The essentials: as §1
Test [24] has as its system Staphylococcus aureus. Put plainly: Antimicrobial activity against wild type community-acquired methicillin-resistant Staphylococcus aureus MW2 ex serotype USA400 by microdilution method. It is filed as functional. The essentials:
as §2

Test [25] has as its system Staphylococcus aureus. In words: Antimicrobial activity against community-acquired pbp3/4-deficient Staphylococcus aureus MW2 serotype USA400 by microdilution method. The test is classed as functional. The method, boiled down: as §1
Test [26] deals with Staphylococcus aureus. In words: Antimicrobial activity against community-acquired pbp4-deficient Staphylococcus aureus MW2 serotype USA400 by microdilution method relative to wild type. The test is classed as functional. The essentials:
(§3)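 Broth microdilution MIC per CLSI, inoculum 5 x 10^5 CFU/ml, inoculum confirmed by plating serial dilutions. Three independent clones tested per mutant, each in triplicate. Reported value is the median of at least three independent experiments. MBC obtained by plating clear wells onto drug-free tryptic soy agar, incubated 37°C for 24 and 48 h.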

The test system of test [27] is Staphylococcus aureus. Put plainly: Antimicrobial activity against community-acquired pbp4-deficient Staphylococcus aureus USA300 by microdilution method relative to wild type. The test is classed as functional. The method, boiled down: as §3

≈ marks a conversion by molar mass, not a printed value.

Turning to `CO[C@@]1(NC(=O)Cc2cccs2)C(=O)N2C(C(=O)O)=C(COC(N)=O)CS[C@@H]21` [CEFOXITIN], the MIC in test [1] turned out to be 256 µg/mL (≈ 599 µM); with Staphylococcus aureus [2] it was 64 µg/mL (≈ 150 µM); with Staphylococcus aureus [3], 64 µg/mL (≈ 150 µM); in test [6], 64 µg/mL (≈ 150 µM); against Staphylococcus aureus [7] it was 64 µg/mL (≈ 150 µM); in the test on Staphylococcus aureus [8], 128 µg/mL (≈ 299 µM). Besides, the MIC turned out to be 32 µg/mL (≈ 74.9 µM) against Staphylococcus aureus [9]; 64 µg/mL (≈ 150 µM) with Staphylococcus aureus [10]; 16 µg/mL (≈ 37.4 µM) in the test on Staphylococcus aureus [11]; 128 µg/mL (≈ 299 µM) against Staphylococcus aureus [12]; 64 µg/mL (≈ 150 µM) in [13]; 64 µg/mL (≈ 150 µM) against Staphylococcus aureus [15]. Also, the MIC in [17] is 256 µg/mL (≈ 599 µM); against Staphylococcus aureus [18] it was 64 µg/mL (≈ 150 µM); against Staphylococcus aureus [20] it was 64 µg/mL (≈ 150 µM); against Staphylococcus aureus [21], 128 µg/mL (≈ 299 µM); in the test with Staphylococcus aureus [22] it was 32 µg/mL (≈ 74.9 µM); with Staphylococcus aureus [23], 128 µg/mL (≈ 299 µM). Besides, the MIC against Staphylococcus aureus [24] was 16 µg/mL (≈ 37.4 µM); in the test on Staphylococcus aureus [25], 64 µg/mL (≈ 150 µM). Further, the MBC against Staphylococcus aureus [4], in the test with Staphylococcus aureus [5], against Staphylococcus aureus [14], with Staphylococcus aureus [16] and against Staphylococcus aureus [19] was above 256 µg/mL in each case.

In the case of `CCOc1ccc2ccccc2c1C(=O)N[C@@H]1C(=O)N2[C@@H]1SC(C)(C)[C@@H]2C(=O)O` [NAFCILLIN], the minimum inhibitory concentration (MIC) in [1] was 256 µg/mL (≈ 618 µM); in the test with Staphylococcus aureus [2] it was 16 µg/mL (≈ 38.6 µM); against Staphylococcus aureus [3] it was 1 µg/mL (≈ 2.41 µM); in test [6], 64 µg/mL (≈ 154 µM); in the test with Staphylococcus aureus [7] it was 16 µg/mL (≈ 38.6 µM); in the test on Staphylococcus aureus [8], 64 µg/mL (≈ 154 µM). Besides, the MIC with Staphylococcus aureus [9] is 16 µg/mL (≈ 38.6 µM); in the test on Staphylococcus aureus [10], 16 µg/mL (≈ 38.6 µM); with Staphylococcus aureus [11] it was 1 µg/mL (≈ 2.41 µM); against Staphylococcus aureus [12], 64 µg/mL (≈ 154 µM); in test [13], 64 µg/mL (≈ 154 µM); with Staphylococcus aureus [15] it was 16 µg/mL (≈ 38.6 µM). Besides, the MIC in test [17] turned out to be 256 µg/mL (≈ 618 µM); with Staphylococcus aureus [18], 16 µg/mL (≈ 38.6 µM); against Staphylococcus aureus [20], 1 µg/mL (≈ 2.41 µM); against Staphylococcus aureus [21], 64 µg/mL (≈ 154 µM); with Staphylococcus aureus [22], 1 µg/mL (≈ 2.41 µM); in the test with Staphylococcus aureus [23], 64 µg/mL (≈ 154 µM). The MIC turned out to be 16 µg/mL (≈ 38.6 µM) in the test with Staphylococcus aureus [24] and 1 µg/mL (≈ 2.41 µM) in the test with Staphylococcus aureus [25]. The “fold change (FC)” value with Staphylococcus aureus [26] and in the test on Staphylococcus aureus [27] was 16 throughout.

Regarding `Cc1onc(-c2ccccc2)c1C(=O)N[C@@H]1C(=O)N2[C@@H]1SC(C)(C)[C@@H]2C(=O)O` [OXACILLIN], the MIC amounted to 256 µg/mL (≈ 638 µM) in [1]; 64 µg/mL (≈ 159 µM) against Staphylococcus aureus [2]; 4 µg/mL (≈ 9.96 µM) with Staphylococcus aureus [3]; 64 µg/mL (≈ 159 µM) in the test on Staphylococcus aureus [7]; 256 µg/mL (≈ 638 µM) against Staphylococcus aureus [8]; 2 µg/mL (≈ 4.98 µM) in the test on Staphylococcus aureus [11]. Also, the MIC against Staphylococcus aureus [12] is 256 µg/mL (≈ 638 µM); in test [13], 256 µg/mL (≈ 638 µM); in the test on Staphylococcus aureus [15] it was 64 µg/mL (≈ 159 µM); in [17], 256 µg/mL (≈ 638 µM); in the test on Staphylococcus aureus [18], 64 µg/mL (≈ 159 µM); in the test with Staphylococcus aureus [20], 4 µg/mL (≈ 9.96 µM). Also, the MIC was determined as 64 µg/mL (≈ 159 µM) against Staphylococcus aureus [21], 1 µg/mL (≈ 2.49 µM) against Staphylococcus aureus [22], 256 µg/mL (≈ 638 µM) in the test on Staphylococcus aureus [23] and 4 µg/mL (≈ 9.96 µM) against Staphylococcus aureus [25]. The MBC in the test on Staphylococcus aureus [4] was 256 µg/mL (≈ 638 µM); against Staphylococcus aureus [5] it was 256 µg/mL (≈ 638 µM); against Staphylococcus aureus [14], above 256 µg/mL; against Staphylococcus aureus [16], above 256 µg/mL; in the test on Staphylococcus aureus [19], above 256 µg/mL. Also, the “fold change (FC)” value with Staphylococcus aureus [27] is on record as 16.
